What was measured:
[1] = biological target: T1, Glutamate NMDA receptor; Grin1/Grin2c (Rattus norvegicus) (UniProt P35439+Q00961); test: Positive allosteric modulation of recombinant rat GluN1/GluN2C receptor expressed in xenopus laevis oocyte assessed as potentiation of glutamate and glycine-induced current response at 30 uM at holding potential -40mV by two electrode voltage clamp method relative to control
Outline: (§1)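 Two-electrode voltage clamp at -40 mV, 23°C, pH 7.4 Ba²⁺ recording solution, on Xenopus oocytes expressing rat NMDA receptors. Currents were evoked by 100 µM glutamate plus 30 µM glycine, with compound co-applied (DMSO 0.05–0.5% final). Each compound used at least 4 oocytes from at least 2 frogs.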

[2] = biological target: T2, Glutamate NMDA receptor; Grin1/Grin2b (Rattus norvegicus) (UniProt P35439+Q00960); test: Positive allosteric modulation of recombinant rat GluN1/GluN2B receptor expressed in xenopus laevis oocyte assessed as compound concentration required to show two fold increase in glutamate and glycine-induced current response at holding potential -40mV by two electrode voltage clamp method
[3] = biological target: Ionotropic glutamate receptor NMDA1/2A/2B (Rattus norvegicus) (UniProt P35439+Q00959+Q00960); test: Positive allosteric modulation of recombinant rat GluN1/GluN2A/GluN2B receptor expressed in xenopus laevis oocyte assessed as potentiation of glutamate and glycine-induced current response at 10 uM at holding potential -40mV by two electrode voltage clamp method relative to control
Outline: (§2)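 Triheteromeric GluN1/GluN2A/GluN2B receptors were expressed in oocytes using GluN2 subunits with modified intracellular domains controlling surface expression. Compound was tested at 10 µM by TEVC at -40 mV against maximally effective glutamate and glycine; n=14 oocytes.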

[4] = biological target: T3, Ionotropic glutamate receptor NMDA 1/2D (Rattus norvegicus) (UniProt P35439+Q62645); test: Positive allosteric modulation of recombinant rat GluN1/GluN2D receptor expressed in xenopus laevis oocyte assessed as potentiation of glycine-induced current response at 30 uM at holding potential -40mV by two electrode voltage clamp method
[5] = biological target: Glutamate NMDA receptor; Grin1/Grin2a (Rattus norvegicus) (UniProt P35439+Q00959); test: Positive allosteric modulation of recombinant rat GluN1/GluN2A receptor expressed in xenopus laevis oocyte co-expressing GluN2B assessed as potentiation of glutamate and glycine-induced current response at 10 uM at holding potential -40mV by two electrode voltage clamp method relative to control
[6] = biological target: Glutamate NMDA receptor; Grin1/Grin2c (Rattus norvegicus, UniProt P35439+Q00961); test: Positive allosteric modulation of recombinant rat GluN1/GluN2C receptor expressed in xenopus laevis oocyte assessed as potentiation of glutamate and glycine-induced current response at holding potential -40mV by two electrode voltage clamp method; outline: as §1
[7] = biological target: T2, Glutamate NMDA receptor; Grin1/Grin2b (Rattus norvegicus); test: Positive allosteric modulation of recombinant rat GluN1/GluN2B receptor expressed in xenopus laevis oocyte co-expressing GluN2A at 10 uM assessed as potentiation of glutamate and glycine-induced current response at holding potential -40mV by two electrode voltage clamp method relative to control; outline: as §2
[8] = biological target: T2, Glutamate NMDA receptor; Grin1/Grin2b (Rattus norvegicus); test: Positive allosteric modulation of recombinant rat GluN1/GluN2B receptor expressed in xenopus laevis oocyte assessed as potentiation of glutamate and glycine-induced current response at 30 uM at holding potential -40mV by two electrode voltage clamp method relative to control
Outline: (§3)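 Two-electrode voltage clamp at -40 mV, 23°C, pH 7.4 Ba²⁺ recording solution, on Xenopus oocytes expressing rat NMDA receptors. Currents were evoked by 100 µM glutamate plus 30 µM glycine, with compound co-applied (DMSO 0.05–0.5% final). […] Each compound used at least 4 oocytes from at least 2 frogs.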

[9] = biological target: T4, Glutamate NMDA receptor; Grin1/Grin2b (Rattus norvegicus, UniProt P35439+Q00960); test: Positive allosteric modulation of recombinant rat GluN1/GluN2B receptor expressed in xenopus laevis oocyte assessed as potentiation of glutamate and glycine-induced current response at holding potential -40mV by two electrode voltage clamp method; outline: as §1
[10] = biological target: T3, Ionotropic glutamate receptor NMDA 1/2D (Rattus norvegicus); test: Positive allosteric modulation of recombinant rat GluN1/GluN2D receptor expressed in xenopus laevis oocyte assessed as potentiation of glutamate and glycine-induced current response at 10 uM at holding potential -40mV by two electrode voltage clamp method relative to control; outline: as §3
[11] = biological target: Ionotropic glutamate receptor NMDA 1/2D (Rattus norvegicus, UniProt P35439+Q62645); test: Positive allosteric modulation of recombinant rat GluN1/GluN2D receptor expressed in xenopus laevis oocyte assessed as potentiation of glutamate and glycine-induced current response at holding potential -40mV by two electrode voltage clamp method; outline: as §1
[12] = biological target: T1, Glutamate NMDA receptor; Grin1/Grin2c (Rattus norvegicus); test: Positive allosteric modulation of recombinant rat GluN1/GluN2C receptor expressed in xenopus laevis oocyte assessed as potentiation of glutamate and glycine-induced current response at 10 uM at holding potential -40mV by two electrode voltage clamp method relative to control; details: for Emax: 10 uM; for Activity: 30 uM, in the assay text read “at 30 uM” for “at 10 uM”; outline: as §3
[13] = biological target: T2, Glutamate NMDA receptor; Grin1/Grin2b (Rattus norvegicus); test: Positive allosteric modulation of recombinant rat GluN1/GluN2B receptor expressed in xenopus laevis oocyte assessed as potentiation of glutamate and glycine-induced current response at 10 uM at holding potential -40mV by two electrode voltage clamp method relative to control; details: 30 uM, in the assay text read “at 30 uM” for “at 10 uM”; outline: as §3
[14] = Drug metabolism in human liver microsomes assessed as UGT mediated drug metabolite formation by measuring parent compound half life at […] by LC/MS/MS analysis; assay type: ADME
[15] = biological target: T3, Ionotropic glutamate receptor NMDA 1/2D (Rattus norvegicus); test: Positive allosteric modulation of recombinant rat GluN1/GluN2D receptor expressed in xenopus laevis oocyte assessed as potentiation of glutamate and glycine-induced current response at 30 uM at holding potential -40mV by two electrode voltage clamp method relative to control; outline: as §1
[16] = biological target: T1, Glutamate NMDA receptor; Grin1/Grin2c (Rattus norvegicus); test: Positive allosteric modulation of recombinant rat GluN1/GluN2C receptor expressed in xenopus laevis oocyte assessed as compound concentration required to show two fold increase in glutamate and glycine-induced current response at holding potential -40mV by two electrode voltage clamp method
[17] = Drug metabolism in human liver microsomes assessed as P450 mediated drug metabolite formation by measuring parent compound half life at […] by LC/MS/MS analysis; assay type: ADME
[18] = biological target: T3, Ionotropic glutamate receptor NMDA 1/2D (Rattus norvegicus); test: Positive allosteric modulation of recombinant rat GluN1/GluN2D receptor expressed in xenopus laevis oocyte assessed as compound concentration required to show two fold increase in glutamate and glycine-induced current response at holding potential -40mV by two electrode voltage clamp method
[19] = biological target: T2, Glutamate NMDA receptor; Grin1/Grin2b (Rattus norvegicus); test: Positive allosteric modulation of recombinant rat GluN1/GluN2B receptor expressed in xenopus laevis oocyte assessed as potentiation of glutamate-induced current response at 30 uM at holding potential -40mV by two electrode voltage clamp method
[20] = biological target: T2, Glutamate NMDA receptor; Grin1/Grin2b (Rattus norvegicus); test: Positive allosteric modulation of recombinant rat GluN1/GluN2B receptor expressed in xenopus laevis oocyte assessed as potentiation of glutamate and glycine-induced current response at 30 uM at holding potential -40mV by two electrode voltage clamp method relative to control
[21] = biological target: T1, Glutamate NMDA receptor; Grin1/Grin2c (Rattus norvegicus); test: Positive allosteric modulation of recombinant rat GluN1/GluN2C receptor expressed in xenopus laevis oocyte assessed as potentiation of glutamate and glycine-induced current response at 30 uM at holding potential -40mV by two electrode voltage clamp method relative to control
[22] = biological target: T4, Glutamate NMDA receptor; Grin1/Grin2b

| SMILES | Emax [1] | CD [2] | EC50 [6] | Emax [8] | EC50 [9] | Activity [10] | EC50 [11] | Activity [12] | Emax [15] | CD [16] | CD [18] | other results |
| --- | --- | --- | --- | --- | --- | --- | --- | --- | --- | --- | --- | --- |
| CCOc1ccc(OC[C@@H]2c3ccc(OC(C)C)cc3CCN2C(=O)c2cccc(F)c2)cc1 | 128% | 40 µM | 3600 nM | 204% | 4700 nM | – | – | – | – | – | – | Activity [3]: 136%; Activity [4]: 110%; Activity [5]: 103%; Activity [7]: 177% |
| COc1ccc(OCC2c3ccc(OC(C)C)cc3CCN2C(=O)c2cccc(Br)c2)cc1 (stereo not given) | – | – | 1800 nM | – | 3900 nM | 312% | 2600 nM | 270% | – | – | – | Emax [10]: 338%; Emax [12]: 286%; Emax [13]: 204% |
| CCOc1ccc(OCC2c3ccc(OC(C)C)cc3CCN2C(=O)c2cccc(Cl)c2)cc1 (stereo not given) | – | – | 1800 nM | – | 5300 nM | 102% | – | 126% | – | – | – | Emax [12]: 128%; Emax [13]: 158% |
| COc1ccc(OCC2c3ccc(OC(C)C)cc3CCN2C(=S)c2cccc(Cl)c2)cc1 (stereo not given) | 225% | 2.6 µM | 420 nM | 213% | 490 nM | – | 430 nM | – | 229% | 1.1 µM | 0.8 µM | t1/2 [14]: 29 min; t1/2 [17]: 29 min |
| CCOc1ccc(OCC2c3ccc(OC(C)C)cc3CCN2C(=S)c2cccc(Cl)c2)cc1 (stereo not given) | 278% | – | 5000 nM | 172% | 400 nM | – | 1600 nM | – | 192% | 7.6 µM | – | – |
| CCOc1ccc(OCC2c3ccc(OC4CCCC4)cc3CCN2C(=O)c2cccc(Cl)c2)cc1 (stereo not given) | – | – | 4200 nM | – | 4000 nM | 193% | 4300 nM | 187% | – | – | – | Emax [10]: 188%; Emax [12]: 210%; Emax [13]: 221% |
| COc1ccc(OC[C@H]2c3ccc(OC(C)C)cc3CCN2C(=O)c2cccc(Cl)c2)cc1 | 252% | – | – | – | – | – | – | – | 297% | 1.3 µM | 1 µM | Activity [19]: 101% |
| COc1ccc(OC[C@@H]2c3ccc(OC(C)C)cc3CCN2C(=S)c2cccc(Cl)c2)cc1 | 307% | 1.5 µM | 480 nM | 214% | 320 nM | – | 480 nM | – | 293% | 0.5 µM | 0.5 µM | – |
| COc1ccc(OC[C@H]2c3ccc(OC(C)C)cc3CCN2C(=S)c2cccc(Cl)c2)cc1 | 253% | – | 1700 nM | – | – | – | 2000 nM | – | 250% | 3.8 µM | 4.9 µM | Activity [19]: 105% |
| CCOc1ccc(OCC2c3ccc(OC(C)C)cc3CCN2C(=O)c2cc(Cl)cc(Cl)c2)cc1 (stereo not given) | – | – | – | – | – | 80% | – | 97% | – | – | – | Activity [20]: 105% |
| COc1ccccc1OCC1c2ccc(OC(C)C)cc2CCN1C(=O)c1cccc(Cl)c1 (stereo not given) | – | – | – | – | – | 99% | – | – | – | – | – | Activity [20]: 108%; Activity [21]: 110% |
| COc1ccc(OC[C@@H]2c3ccc(OC(C)C)cc3CCN2C(=O)c2cccc(Cl)c2)cc1 | 277% | 3.5 µM | – | 276% | – | – | 3800 nM | – | 267% | 3.5 µM | 4.4 µM | – |
| CCOc1ccc(OCC2c3ccc(OC(C)C)cc3CCN2C(=O)c2ccc(Cl)c(Cl)c2)cc1 (stereo not given) | – | – | – | – | – | 122% | – | 150% | – | – | – | – |
| COc1ccc(OCC2c3ccc(OC(C)C)cc3CCN2C(=S)c2cccc(F)c2)cc1 (stereo not given) | 226% | 1.9 µM | 970 nM | 259% | 1400 nM | – | 1100 nM | – | 208% | 2.1 µM | 4.2 µM | – |
| NCCCNCCCCNCCCN [SPERMINE] | – | – | – | – | – | – | – | – | – | – | – | EC50 [22]: 100000 to 200000 nM |
